Measurements from different studies.
Lines come from different studies, so protocols differ. Values after ≈ are worked out from the molar mass of the structure shown.

| Structure (SMILES) | tested on | assay | test system | conditions | quantity | result |
| --- | --- | --- | --- | --- | --- | --- |
| Cc1ccc(N=Nc2c(N)nn3c(-c4ccco4)cc(-c4ccc(OCc5ccccc5)cc4)nc23)cc1 | Enterobacter cloacae | microbial killing | ATCC23355 | – | MBC | 125 µg/mL (≈ 250 µM) |
| Cc1ccc2[nH]nc(-c3nnc(Nc4ccc(Cl)cc4)s3)c2c1 | Serratia marcescens | microbial growth | ATCC8100 | – | MIC | 65.8 µg/mL (≈ 192 µM) |
| CC(C)(C)c1cc(NC(=O)Nc2ccc(-c3cn4c(n3)sc3cc(OCCN5CCOCC5)ccc34)cc2)no1 | 22Rv1 | cell growth or viability | – | 72 h | GI50 | > 10 µM |
| Nc1nn2c(-c3ccc(Cl)cc3Cl)cc(-c3ccc(OCc4ccccc4)cc3)nc2c1N=Nc1ccc(F)cc1 | Enterobacter cloacae | microbial killing | ATCC23355 | – | MBC | 62.5 µg/mL (≈ 107 µM) |
| O=C(NCc1cn(Cc2ccc(Br)cc2)nn1)Nc1ccc(Cl)cc1 | NCI-H1299 | cell growth or viability, CCK-8 | – | 50 µM, 72 h | viability | 91.5% |
| Cc1ccc2[nH]nc(-c3nnc(Nc4ccc(C(F)(F)F)cc4)s3)c2c1 | Serratia marcescens | microbial growth | ATCC8100 | – | MIC | 62.8 µg/mL (≈ 167 µM) |
| COc1ccc(N=Nc2c(N)nn3c(-c4ccco4)cc(-c4ccc(OCc5ccccc5)cc4)nc23)cc1 | Enterobacter cloacae | microbial killing | ATCC23355 | – | MBC | 62.5 µg/mL (≈ 121 µM) |
| CN(C)CCNC(=O)c1ccc(-c2nc3ccc4[nH]ncc4c3c3c2CCCC3)c(F)c1 | 22Rv1 | cell growth or viability | – | 72 h | GI50 | 1.28 µM |
| CC[C@H]1OC(=O)[C@H](C)[C@@H](O[C@H]2C[C@@](C)(OC)[C@@H](O)[C@H](C)O2)[C@H](C)[C@@H](O[C@@H]2O[C@H](C)C[C@H](N(C)C)[C@H]2O)[C@](C)(O)C[C@@H](C)CN(C)[C@H](C)[C@@H](O)[C@]1(C)O | Serratia marcescens | microbial growth | ATCC8100 | – | MIC | < 98 µg/mL |
| COc1ccc(NC(=O)NCc2cn(Cc3ccc(Br)cc3)nn2)cc1 | NCI-H1299 | cell growth or viability, CCK-8 | – | 50 µM, 72 h | viability | 91.9% |
| O=C(Nc1cccc(-c2cn(Cc3ccc(Cl)cc3)nn2)c1)Nc1ccccc1Br | NCI-H1299 | cell growth or viability, CCK-8 | – | 50 µM, 72 h | viability | 130% |
| COc1ccc(NC(=O)Nc2ccc(-c3cn(Cc4cccc(Cl)c4)nn3)cc2)cc1 | NCI-H1299 | cell growth or viability, CCK-8 | – | 50 µM, 72 h | viability | 93.7% |
| O=C(NCc1cn(Cc2ccc(Cl)cc2)nn1)Nc1ccccc1Br | NCI-H1299 | cell growth or viability, CCK-8 | – | 50 µM, 72 h | viability | 90.7% |
| COc1ccc(NC(=O)Nc2cccc(-c3cn(Cc4ccc(Br)cc4)nn3)c2)cc1 | NCI-H1299 | cell growth or viability, CCK-8 | – | 50 µM, 72 h | viability | 151% |
| Cc1n[nH]c2ccc3nc(-c4ccc(C(=O)NCCN(C)C)cc4)c4c(c3c12)CCCCC4 | 22Rv1 | cell growth or viability | – | 72 h | GI50 | 7.15 µM |
| O=C(Nc1ccc(-c2cn(Cc3ccc(Br)cc3)nn2)cc1)Nc1ccccc1Br | NCI-H1299 | cell growth or viability, CCK-8 | – | 50 µM, 72 h | viability | 115% |
| COc1ccc(NC(=O)Nc2ccc(-c3cn(Cc4ccc(Br)cc4)nn3)cc2)cc1 | NCI-H1299 | cell growth or viability, CCK-8 | – | 50 µM, 72 h | viability | 106% |
| COc1ccc(N=Nc2c(N)nn3c(-c4ccc(Cl)cc4Cl)cc(-c4ccc(OCc5ccccc5)cc4)nc23)cc1 | Enterobacter cloacae | microbial killing | ATCC23355 | – | MBC | 250 µg/mL (≈ 420 µM) |
| O=C(Nc1ccc(Cl)cc1)Nc1ccc(-c2cn(Cc3ccc(Br)cc3)nn2)cc1 | NCI-H1299 | cell growth or viability, CCK-8 | – | 50 µM, 72 h | viability | 89.9% |
